pIC50: −log10 of the molar value. “Also recorded” adds a separate entry of the source.
Experiments:
plasmid (pBR322) DNA = test: Electrophoresis mobility shift assay; format: binding; details: 37 °C, 20 h, increasing molar ratios
Method in brief: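 pBR322 plasmid DNA (20 µg/mL) in 5 mM Tris/HCl, 50 mM NaClO₄, pH 7.39 was incubated with test compound at compound/DNA molar ratios of 0.25–4.0, 37 °C, 20 h, in the dark. Free DNA and cisplatin-DNA served as controls. Samples ran on 1% agarose in TAE for 1.5 h at 80 V, with GelRed staining for 30 min.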

[1] = system: Jurkat sh-Bak cells (Bax/Bak-deficient Jurkat cells); test: Activity against apoptosis-resistant cells; format: cell-based, human; details: cisplatin-resistant
Solubility = format: physicochemical
[2] = Stability in solution by 31P{1H} and 1H NMR; format: physicochemical; details: RT
[3] = molecular target: human serum albumin (HSA) (Homo sapiens, UniProt P02768); test: HSA fluorescence quenching; format: binding; details: excitation 295 nm, HSA 10 µM, phosphate buffer pH 7.39; compared to cisplatin
human serum albumin (HSA), sequence (P02768 25-609): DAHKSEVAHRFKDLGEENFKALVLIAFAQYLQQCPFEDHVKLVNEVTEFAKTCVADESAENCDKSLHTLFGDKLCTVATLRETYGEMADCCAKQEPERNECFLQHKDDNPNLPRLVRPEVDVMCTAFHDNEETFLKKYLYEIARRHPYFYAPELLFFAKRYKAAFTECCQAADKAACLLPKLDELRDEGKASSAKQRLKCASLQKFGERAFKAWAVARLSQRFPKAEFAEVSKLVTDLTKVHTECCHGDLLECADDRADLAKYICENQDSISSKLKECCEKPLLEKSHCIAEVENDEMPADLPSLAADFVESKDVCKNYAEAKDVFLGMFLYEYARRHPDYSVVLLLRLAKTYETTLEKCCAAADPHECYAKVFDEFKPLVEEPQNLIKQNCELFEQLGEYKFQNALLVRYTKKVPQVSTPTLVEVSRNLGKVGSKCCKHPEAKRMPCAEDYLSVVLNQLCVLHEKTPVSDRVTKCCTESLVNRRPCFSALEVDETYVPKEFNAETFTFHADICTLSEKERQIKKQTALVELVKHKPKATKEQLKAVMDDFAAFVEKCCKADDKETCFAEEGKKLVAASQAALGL
Method in brief: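 HSA (10 µM) in phosphate buffer pH 7.39 received ten successive additions from an 8 mM DMSO stock of test compound, with a read 240 s after each. Tryptophan excitation was at 295 nm and emission was recorded at 300–450 nm at room temperature. Data were fitted to the Stern-Volmer equation F₀/F = 1 + K_SV[Q].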

Jurkat cells = test: Cell death pathway; format: cell-based, human; details: 24 h, concentrations for IC50 values
Method in brief: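 Jurkat cells (5 ×10⁵ cells/ml) exposed to test compound for 24 h. Nuclei stained with Hoechst (10 µg/ml) and photographed under UV light. For flow cytometry, cells were held in annexin binding buffer (140 mM NaCl, 2.5 mM CaCl₂, 10 mM Hepes/NaOH, pH 7.4) with fluorescent AnnexinV (0.5 µg/ml) and 7-AAD (50ng/µl) at 37 °C for 15 min, then diluted with buffer and counted.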

[4] = system: human Jurkat-T acute lymphoblastic leukemia cells; test: Cytotoxicity by modified MTT-reduction method, 24 h; format: cell-based
[5] = system: MOLT-4 human leukemia cell line; details: read-out: IC50 MOLT-4; cited from earlier work
Calf Thymus DNA = test: Interaction with CT DNA by circular dichroism; format: binding; details: drug/DNA ratios 0.1-1.0, 37 °C, 20 h
Method in brief: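 CT DNA (195 µM) in 5 mM Tris/HCl, 50 mM NaClO₄, pH 7.39 received test compound from fresh 5 mM stocks in DMSO-H₂O (1:99). Mixtures were kept 20 h at 37 °C in the dark. CD spectra were recorded at 25 °C over 220–320 nm, blank-corrected, smoothed with a Savitzky-Golay filter, and expressed in molar ellipticity.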

[6] = system: DU-145 human prostate cancer cells; test: Cell death pathway; format: cell-based; details: 24 h
Method in brief: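 DU-145 cells in RPMI 1640 with 5% FCS, L-glutamine and penicillin/streptomycin were seeded at 1×10⁵ cells/mL and allowed to attach. Test compound (1% DMSO, diluted in water) was given for 24 h. Nuclei were stained with Hoechst (10 µg/ml) and imaged under UV. For flow cytometry, cells went into Hepes pH 7.4 annexin buffer with Annexin V conjugate (0.5 µg/ml) and 7-AAD, 37 °C, 15 min.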

[7] = system: DU-145 human prostate cancer cells; test: Cytotoxicity by modified MTT-reduction method, 24 h; format: cell-based; details: DU-145 cells
Method in brief: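 DU-145 cells were grown in RPMI 1640 with 5% FCS, L-glutamine and penicillin/streptomycin, seeded at 1 ×10⁵ cells/mL and allowed to attach. […] After 24 h, proliferation was read by a modified MTT-reduction method and IC₅₀ derived.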

In the case of `N.N.[Cl][Pt][Cl]` [Cisplatin, reference compound], the “effect on electrophoretic mobility of pBR322 forms” value (plasmid (pBR322) DNA) was “decrease in mobility of the CCC form and an increase in mobility of the OC form” and the “toxicity to Jurkat sh-Bak cells” value [1] was “activity is totally dependent on the presence of functional Bax and Bak”.

In the case of `O=C(N=P12CN3CN(CN(C3)C1)C2)c1ccccn1` [Compound 1, TPA=N-C(O)-2-NC5H4 (N,N-IM)], the “effect on electrophoretic mobility of pBR322 forms” value (plasmid (pBR322) DNA) was “does not cause any shift for either form”, the “solubility in H2O” value (Solubility; H2O) was “soluble” and the “stable in DMSO solution (time)” value ([2]; DMSO) was 14 days. For the same molecule, the “stable in H2O (time)” value ([2]; H2O) was 3 h.

In the case of `O=C1[N-][Au]([Cl])([Cl])[n+]2ccccc21` [Compound 5, [AuCl2(HN-C(O)-2-NC5H4)]], the “quenching of HSA fluorescence” value [3] was “higher quenching”, the “cell death in Jurkat cells” value (Jurkat cells) was “induced cell death in Jurkat cells; also recorded: induce both necrotic and apoptotic cell death” and the “toxicity to Jurkat sh-Bak cells” value [1] was “exhibited some toxicity”. The “times more cytotoxic than cisplatin” value [4] was “seven”, the “solubility at concentrations required for ITC” value (Solubility; ITC conditions, phosphate buffer) was “poor solubility at the required concentrations” and the pIC50 [5] was 5.51. The “effect on CD spectrum of CT DNA / interaction with CT DNA” value (Calf Thymus DNA) was “decrease in helicity (destabilizing effect); also recorded: interacts more strongly with DNA most likely by intercalation”, the “cell death / growth in DU-145 cells” value [6] was “do not induce cell death in DU-145 at 24 h” and the “times more cytotoxic than cisplatin” value [7] was 4 times.

From paper PMC3483362 (Journal of inorganic biochemistry, 2012)
